According to ChEMBL document CHEMBL1275389, “In vivo characterization of a dual adenosine A2A/A1 receptor antagonist in animal models of Parkinson's disease” (J Med Chem, 2010):
Values belong to the compound of their own block, whether it stands above or below them. Active and inactive are the calls of the source. The calls are words filed in the database; no cut-off is given here.

Experiments:
[1] = system: Rattus norvegicus; assay: Potentiation of L-dopa-induced rotational behavior in unilaterally 6-hydroxydopamine-lesioned po dosed Sprague-Dawley rat pretreated 30 mins before L-dopa challenge measured for 120 mins in presence of carbidopa; assay type: functional, organism-based
Procedure, shortened: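 6-OHDA (12 μg) was microinjected unilaterally into the medial forebrain bundle. Six weeks later rats got L-DOPA (10 mg/kg po, with carbidopa 2.5 mg/kg sc) alone or together with oral test compound (0.1, 1.0, 3.0, 10 mg/kg). Contralateral 360° turns were counted by an optical sensor during the 2 h before and after L-DOPA. Mean ± SEM, n = 16 rats; Tukey's test versus L-DOPA + vehicle.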

[2] = Cmax in BALB/c mouse plasma at 10 mg/kg, po; assay type: ADME, organism-based; design: dose 10 mg/kg, route oral
Procedure, shortened: (§1)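 Fasted male BALB/c mice received one oral dose of 10 mg/kg as a solution in 0.5% methylcellulose. For bioavailability, a separate iv dose of 2 mg/kg was given in 10% solutol. Discrete blood samples were taken by cardiac puncture from 3–4 animals per time point. Plasma was acetonitrile-precipitated and measured by LC-MS/MS (LOQ 0.7-2 ng/mL). Parameters came from noncompartmental analysis.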

[3] = system: Rattus norvegicus; assay: Reversal of haloperidol-induced catalepsy in Sprague-Dawley rat at 10 mg/kg, po administered 30 mins after haloperidol challenge measured for 180 seconds after 4 hrs; assay type: functional, organism-based; design: dose 10 mg/kg
Procedure, shortened: (§2)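 Haloperidol-treated rats (1 mg/kg sc) were dosed orally with test compound (0, 1, 10 mg/kg) or L-DOPA 200 mg/kg plus benserazide 50 mg/kg. Time to descend from the bar (max 180 s) was measured at 15 min, 1 h, 2 h and 4 h after dosing. n = 10 rats; Dunnett's test versus haloperidol + vehicle.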

[4] = Oral bioavailability in cynomolgus monkey at 10 mg/kg; assay type: ADME, organism-based, Macaca fascicularis; details: in vivo
Procedure, shortened: (§3)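 Fasted male and female cynomolgus monkeys received one oral dose of 10 mg/kg as a solution in 0.5% methylcellulose. For bioavailability, a separate iv dose of 1 mg/kg was given in 10% solutol. Serial blood was drawn by venipuncture. Plasma was acetonitrile-precipitated and measured by LC-MS/MS (LOQ 0.7-2 ng/mL). Noncompartmental analysis was applied to individual plasma concentrations.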

[5] = Cmax in cynomolgus monkey plasma at 10 mg/kg, po; assay type: ADME, organism-based, Macaca fascicularis; design: dose 10 mg/kg, route oral; procedure, shortened: as §3
[6] = Cmax in Sprague-Dawley rat brain at 10 mg/kg, po; assay type: ADME, organism-based; design: dose 10 mg/kg, route oral
Procedure, shortened: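 Tissue distribution study: fasted male Sprague-Dawley rats were given 10 mg/kg orally in 0.5% methylcellulose. Four rats per time point were euthanized to collect brain. Brains were weighed, homogenized in methanol, and the extract evaporated and reconstituted in mobile phase for LC-MS/MS.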

[7] = system: Mus musculus; assay: Reversal of reserpine-induced akinesia in CF1 mouse at 30 mg/kg, po administered 18 hrs after reserpine challenge measured for 30 mins after 60 mins
[8] = system: Mus musculus; assay: Reversal of haloperidol-induced catalepsy in BALB/c mouse at 3 mg/kg, po administered 30 mins after haloperidol challenge measured for 60 seconds after 4 hrs; assay type: functional, organism-based; design: dose 3 mg/kg
Procedure, shortened: (§4)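 Fasted male BALB/c mice received haloperidol (1 mg/kg sc) and were then dosed orally with test compound (0, 1, 3 mg/kg in 0.5% methylcellulose), reference A2A antagonist (5 mg/kg) or vehicle. Bar catalepsy (max 60 s) was measured repeatedly at 15 min, 1 h, 2 h and 4 h after dosing. Mean ± SEM, n = 12; Dunnett's test.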

[9] = system: Callithrix jacchus; assay: Inhibition of MPTP-induced motor disabilities in Callithrix jacchus at 10 mg/kg, po measured every 5 mins for 6 hrs; assay type: functional, organism-based; design: dose 10 mg/kg
Procedure, shortened: (§5)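 MPTP-treated marmosets were dosed orally with vehicle, L-DOPA (12 mg/kg) or test compound (0.1/0.3, 1.0, 10, 50 mg/kg). Parkinsonian motor disability was scored out to 6 h. Eight animals per group. Analysis used a Friedman nonparametric repeated-measures ANOVA with Dunn's test.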

[10] = system: Rattus norvegicus; assay: Reversal of haloperidol-induced catalepsy in po dosed Sprague-Dawley rat administered 30 mins after haloperidol challenge measured for 180 seconds after 1 hr; assay type: functional
Procedure, shortened: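 Sprague-Dawley rats received haloperidol (1 mg/kg sc). Oral test compound (0.01-30.0 mg/kg), L-DOPA/carbidopa (200:50 mg/kg) or vehicle followed, as in the mouse protocol. Time to descend from the bar was recorded (max 180 s). Mean ± SEM, n = 10-16 rats per group.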

[11] = Half life in cynomolgus monkey at 10 mg/kg, po; assay type: ADME, organism-based, Macaca fascicularis; design: dose 10 mg/kg, route oral; details: in vivo; procedure, shortened: as §3
[12] = Oral bioavailability in BALB/c mouse at 10 mg/kg; assay type: ADME, organism-based; details: in vivo; procedure, shortened: as §1
[13] = Half life in BALB/c mouse at 10 mg/kg, po; assay type: ADME, organism-based; design: dose 10 mg/kg, route oral; details: in vivo; procedure, shortened: as §1
[14] = Oral bioavailability in Sprague-Dawley rat at 10 mg/kg; assay type: ADME, organism-based; details: in vivo
Procedure, shortened: as §1, with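 “Sprague-Dawley rats” for “BALB/c mice”, “orbital sinus” for “cardiac”, “rats” for “animals”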

[15] = target: T1, Adenosine receptor A1 (Homo sapiens, UniProt P30542); assay: Antagonist activity at adenosine A1 receptor; assay type: functional
T1 sequence (P30542 whole entry): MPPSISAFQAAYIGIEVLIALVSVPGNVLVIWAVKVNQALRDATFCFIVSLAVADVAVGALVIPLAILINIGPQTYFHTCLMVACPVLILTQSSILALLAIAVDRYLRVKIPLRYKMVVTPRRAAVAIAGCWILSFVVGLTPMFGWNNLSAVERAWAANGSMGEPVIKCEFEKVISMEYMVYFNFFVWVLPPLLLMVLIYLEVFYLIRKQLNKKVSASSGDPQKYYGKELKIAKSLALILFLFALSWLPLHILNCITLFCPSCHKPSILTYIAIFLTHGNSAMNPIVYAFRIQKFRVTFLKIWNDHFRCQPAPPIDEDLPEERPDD

[16] = system: Rattus norvegicus; assay: Reversal of haloperidol-induced catalepsy in Sprague-Dawley rat at 1 mg/kg, po administered 30 mins after haloperidol challenge measured for 180 seconds after 4 hrs; assay type: functional, organism-based; design: dose 1 mg/kg; procedure, shortened: as §2
[17] = Half life in Sprague-Dawley rat at 10 mg/kg, po; assay type: ADME, organism-based; design: dose 10 mg/kg, route oral; details: in vivo
Procedure, shortened: as §1, with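 “Sprague-Dawley rats” for “BALB/c mice”, “orbital sinus” for “cardiac”, “rats” for “animals”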

[18] = system: Callithrix jacchus; assay: Inhibition of MPTP-induced motor disabilities in Callithrix jacchus at 50 mg/kg, po measured every 5 mins for 6 hrs; assay type: functional, organism-based; design: dose 50 mg/kg; procedure, shortened: as §5
[19] = system: Mus musculus; assay: Reversal of haloperidol-induced catalepsy in po dosed BALB/c mouse administered 30 mins after haloperidol challenge measured for 60 seconds after 1 hr; assay type: functional
Procedure, shortened: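 Fasted male BALB/c mice (18-23 g) received haloperidol 1 mg/kg sc (in 0.3% tartaric acid/0.9% saline). Test compound was given orally in 0.5% methylcellulose (0.01-10 mg/kg) 30 min later. L-DOPA 300 mg/kg plus carbidopa 75 mg/kg served as positive control. Groups were randomized and testing was blind. At 1 h, forepaws were placed on a bar 3.5 cm high and time on the bar was recorded (max 60 s). n = 9-11; Dunnett's test.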

[20] = target: Adenosine receptor A2a (Homo sapiens, UniProt P29274); assay: Antagonist activity at adenosine A2A receptor; assay type: functional
Chain of Adenosine receptor A2a (P29274 whole entry): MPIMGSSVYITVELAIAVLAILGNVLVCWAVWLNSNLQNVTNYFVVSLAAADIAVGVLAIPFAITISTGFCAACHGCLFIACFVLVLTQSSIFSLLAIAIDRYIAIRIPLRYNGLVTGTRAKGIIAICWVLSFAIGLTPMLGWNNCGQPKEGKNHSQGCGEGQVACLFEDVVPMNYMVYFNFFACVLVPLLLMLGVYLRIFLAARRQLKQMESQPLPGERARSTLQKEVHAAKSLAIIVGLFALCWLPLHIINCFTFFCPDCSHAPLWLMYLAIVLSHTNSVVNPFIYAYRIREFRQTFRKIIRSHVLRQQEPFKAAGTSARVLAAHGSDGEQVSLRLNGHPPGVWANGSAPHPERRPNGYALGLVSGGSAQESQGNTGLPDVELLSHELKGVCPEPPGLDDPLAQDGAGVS

[21] = Cmax in Sprague-Dawley rat plasma at 10 mg/kg, po; assay type: ADME, organism-based; design: dose 10 mg/kg, route oral
Procedure, shortened: as §1, with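 “Sprague-Dawley rats” for “BALB/c mice”, “orbital sinus” for “cardiac”, “rats” for “animals”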

[22] = system: Callithrix jacchus; assay: Inhibition of MPTP-induced motor disabilities in Callithrix jacchus at 1 mg/kg, po measured every 5 mins […]; assay type: functional, organism-based; design: dose 1 mg/kg; procedure, shortened: as §5
[23] = system: Mus musculus; assay: Reversal of reserpine-induced akinesia in CF1 mouse at 10 mg/kg, po administered 18 hrs before reserpine challenge measured for 30 mins after 60 mins; assay type: functional, organism-based; design: dose 10 mg/kg; details: in the assay text read “18 hrs after reserpine challenge” for “18 hrs before reserpine challenge”
Procedure, shortened: (§6)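 Mice were pretreated with reserpine (0.6 mg/kg sc) 18 h before testing. They were dosed orally with test compound (0.10, 1.0, 10.0, 30.0 mg/kg) or vehicle. Locomotion was recorded 60 min after dosing as total distance traveled (cm) over a 30 min period. Mean ± SEM, n = 10-12 per group; Hochberg test versus reserpine + vehicle.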

[24] = system: Mus musculus; assay: Reversal of reserpine-induced akinesia in po dosed CF1 mouse administered 18 hrs after reserpine challenge measured for 30 mins after 60 mins; details: read-out: MED
[25] = system: Rattus norvegicus; assay: Inhibition of 6-hydroxydopamine-induced rotational behavior in Sprague-Dawley rat at 0.1 to 10 mg/kg, po measured for 120 mins; assay type: functional; details: 2 h, dose mg/kg 0.1-10, read-out: MED
Procedure, shortened: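 Rats received 6-OHDA (12 μg) unilaterally into the medial forebrain bundle. Six weeks later they were dosed orally with test compound alone (0.1, 1.0, 3.0, 10 mg/kg). Rotation was tracked by an optical sensor tethered to an automated system, with one count per 360° turn. Readout was mean ± SEM total contralateral rotations over 2 h, n = 16 per group.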

[26] = system: Mus musculus; assay: Reversal of haloperidol-induced catalepsy in BALB/c mouse at 1 mg/kg, po administered 30 mins after haloperidol challenge measured for 60 seconds after 4 hrs; assay type: functional, organism-based; design: dose 1 mg/kg; procedure, shortened: as §4
[27] = system: Mus musculus; assay: Reversal of reserpine-induced akinesia in CF1 mouse at 1 mg/kg, po administered 18 hrs before reserpine challenge measured for 30 mins after 60 mins; assay type: functional, organism-based; design: dose 1 mg/kg; details: in the assay text read “18 hrs after reserpine challenge” for “18 hrs before reserpine challenge”; procedure, shortened: as §6
[28] = Ratio of drug level in brain to plasma in Sprague-Dawley rat at 10 mg/kg, po; assay type: ADME, organism-based; design: dose 10 mg/kg, route oral
Procedure, shortened: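 Fasted male Sprague-Dawley rats were given 10 mg/kg orally as a solution in 0.5% methylcellulose. At each time point four rats were euthanized for blood, plasma and brain. Brain was homogenized in methanol, and the extract was dried and reconstituted in mobile phase. Plasma was precipitated with acetonitrile. Both were quantified by LC-MS/MS.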

[29] = system: Callithrix jacchus; assay: Inhibition of MPTP-induced motor disabilities in Callithrix jacchus at 12 mg/kg, po measured every 5 mins […]; assay type: functional, organism-based; design: dose 12 mg/kg; procedure, shortened: as §5
[30] = system: Callithrix jacchus; assay: Toxicity in Callithrix jacchus assessed as induction of dyskinesia at 12 mg/kg, po measured for 10 mins every 30 mins […]; assay type: organism-based; design: dose 12 mg/kg, route oral; details: marmoset, in vivo
Procedure, shortened: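 MPTP-treated marmosets received vehicle, L-DOPA (12 mg/kg po) or oral test compound (0.1, 1.0, 10, 50 mg/kg). Dyskinesias (involuntary movements) were scored out to 4 h. Eight animals per group. Analysis used a Friedman test followed by Dunn's comparison.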

- Cmax [2]: 655 nM
- bioavailability [4]: 39%
- Cmax [5]: 626 nM
- Cmax [6]: 3550 nM
- half-life [11]: 3.2 h
- bioavailability [12]: 100%
- half-life [13]: 0.8 h
- bioavailability [14]: 64%
- Ki [15]: 17 nM
- half-life [17]: 1.6 h
- Ki [20]: 4.1 nM
- Cmax [21]: 1260 nM
- Kp [28]: 3
SMILES: Cl.Cl.Nc1nc(-c2ccccc2)c2c(n1)-c1cc(CN3CCCC3)ccc1C2=O
- Activity [1]: Dose-dependent effect
- Activity [3]: Active
- Activity [7]: Active
- Activity [8]: Active
- Activity [9]: Active
- Activity [10]: Dose-dependent effect
- ED50 [10]: 0.48 mg/kg
- minimal effective dose ([10]; read-out: MED): 1 mg/kg
- Activity [16]: Active
- Activity [18]: Active
- Activity [19]: Dose-dependent effect
- ED50 ([19]; Mus musculus, BALB/c, po): 0.17 mg/kg
- minimal effective dose ([19]; Mus musculus, BALB/c, po, read-out: MED): 1 mg/kg
- Activity [22]: Active
- Activity [23]: Active
- minimal effective dose [24]: 1 mg/kg
- minimal effective dose [25]: 1 mg/kg
- Activity [26]: Active
- Activity [27]: Active

SMILES: N[C@@H](Cc1ccc(O)c(O)c1)C(=O)O [LEVODOPA]
- inhibition [29]: Active
- Activity [30]: Toxic

SMILES: CCn1c(=O)c2c(nc(/C=C/c3ccc(OC)c(OC)c3)n2C)n(CC)c1=O [ISTRADEFYLLINE]
- Activity [8]: Active
- MRC [19]: 1 mg/kg
- ED50 ([19]; Mus musculus, BALB/c, po): 0.14 mg/kg
- Activity [26]: Active
